According to PubChem BioAssay AID504499 (Broad Institute, 2011):
Active and inactive are the calls of the source.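 How the source made its calls: active means compounds whose fitted half-maximal growth inhibition potency lies within ten times the top tested dose; inconclusive means flat inhibition of 30 to 70 percent, or poor fit; inactive means the rest.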

Tested on: not listed separately
Experiment: single-agent antifungal activity without fluconazole – CaCi-2, no fluconazole, powder samples, set 9, counter-screen for antifungal drug resistance project, dose response (AID 504499)
Conditions: C. albicans CaCi-2 growth without fluconazole, Alamar Blue, 48 h; at 26 µM (top of the series)
In short: (§1)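 Doses – test compounds delivered into wells by pin transfer · Material – Candida albicans strain CaCi-2 yeast cells · Input – yeast inoculum diluted to absorbance 0.00015 at 600 nm · Measured by – Alamar Blue fluorescence, 544/590 nm · Times – 48 h growth at 37 °C, dye 2 h at room temperature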

Compound	growth change, negative = inhibition
CN1CCN(C(=O)Cn2c3ccccc3c3nc4n(c(=O)c32)CCS4)CC1	2.02% (inactive)
O=C(O)Cn1c2ccc(F)cc2c2nc3n(c(=O)c21)CCS3	-15.5% (inactive)
COC(=O)Cn1nc(-c2cccc(OC)c2)c2ccccc21	-28.4% (inactive)
CCc1nn(CC(=O)OC)c2ccccc12	-15.4% (inactive)
COC(=O)Cn1nc(C2CCCCC2)c2ccccc21	-13.2% (inactive)
COC(=O)Cn1nc(-c2cnco2)c2ccccc21	22% (inactive)
COC(=O)Cn1nc(C2CC2)c2ccccc21	4% (inactive)
c1ccc(-c2nn(Cc3nnco3)c3ccccc23)cc1	18.3% (inactive)
O=C(Cn1c2ccc(F)cc2c2nc3n(c(=O)c21)CCS3)N1CCC(F)(F)C1	-1.64% (inactive)
CC1CCN(CCn2c3ccccc3c3nc4n(c(=O)c32)CCS4)CC1	2.22% (inactive)
COC(=O)Cn1nc(C(C)(C)C)c2ccccc21	6.09% (inactive)
O=C(Cn1c2ccccc2c2nc3n(c(=O)c21)CCS3)N1CC=CC1	6.32% (inactive)
O=C(Cn1c2ccccc2c2nc3n(c(=O)c21)CCS3)N1CCCCC1	-17.6% (inactive)
O=C(O)Cn1c2ccccc2c2nc3n(c(=O)c21)CCS3	31.2% (inactive)
CC1(O)CN(C(=O)Cn2c3ccccc3c3nc4n(c(=O)c32)CCS4)C1	5.26% (inactive)
COC(=O)Cn1nc(-c2cccnc2)c2ccccc21	1.88% (inactive)
O=C(Cn1c2ccccc2c2nc3n(c(=O)c21)CCS3)N1CCC(F)(F)C1	5.06% (inactive)
O=C(Cn1c2ccccc2c2nc3n(c(=O)c21)CCS3)N1CCC(F)(F)CC1	5.44% (inactive)
COC(=O)Cn1nc(-c2cccc(C)c2)c2ccccc21	-23.2% (inactive)
O=C(Cn1c2ccc(F)cc2c2nc3n(c(=O)c21)CCS3)N1CC=CC1	2.91% (inactive)
COC(=O)Cn1nc(-c2ccccc2)c2cccnc21	-7.57% (inactive)
COC(=O)Cn1nc(-c2cscn2)c2ccccc21	-11.4% (inactive)
COC(=O)Cn1nc(-c2cccc(F)c2)c2ccccc21	-24.6% (inactive)
O=C(Cn1c2ccc(F)cc2c2nc3n(c(=O)c21)CCS3)N1CCC(F)(F)CC1	-9.87% (inactive)
O=C(Cn1c2ccccc2c2nc3n(c(=O)c21)CCS3)N1CCCC1	-33.3% (inactive)
COC(=O)n1nc(-c2ccccc2)c2ccccc21	-9.34% (inactive)

Tested on: C. albicans CaCi-2 (fluconazole-resistant clinical isolate) growth without fluconazole, Alamar Blue, 48 h
Experiment: as above
Conditions: not given
In short: as §1

Compound	AC50
COC(=O)Cn1c2ccc(F)cc2c2nc3n(c(=O)c21)CCS3	19.4 µM
